Consider three compounds from article PMC6568317 (ACS chemical biology, 2017).

A value given as a limit tells only on which side of the number the result lay.

The target in test [1] is T1, human orotate phosphoribosyltransferase (HsOPRT) (Homo sapiens, UniProt P11172).
T1 sequence (P11172 1-214 limits assumed): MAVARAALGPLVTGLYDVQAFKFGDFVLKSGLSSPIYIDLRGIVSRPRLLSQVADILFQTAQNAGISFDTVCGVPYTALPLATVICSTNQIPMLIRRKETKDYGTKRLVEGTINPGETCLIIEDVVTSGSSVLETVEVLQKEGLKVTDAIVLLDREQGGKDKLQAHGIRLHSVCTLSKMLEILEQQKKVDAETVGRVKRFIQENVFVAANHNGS
Description: HsOPRT inhibition assay. To be noted: for inhibition of HsOPRT: at D-DIAB or L-DIAB concentrations of 200 μM. In kind it is biochemical. An outline of the steps: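 Human OPRT, 200 nM, at 25 °C in 50 mM Tris-HCl pH 8.0 with 5 mM MgCl₂. Substrates are 500 μM orotidine 5′-monophosphate and 1 mM pyrophosphate, with bis-phosphate iminoaltritol test compound present. Reaction followed by absorbance at 266 nm. Ki derived from initial rates measured in triplicate.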

Test [2] deals with T2, Plasmodium falciparum orotate phosphoribosyltransferase (PfOPRT) (Plasmodium falciparum, UniProt Q8I3Y0).
T2 sequence (Q8I3Y0 1-281): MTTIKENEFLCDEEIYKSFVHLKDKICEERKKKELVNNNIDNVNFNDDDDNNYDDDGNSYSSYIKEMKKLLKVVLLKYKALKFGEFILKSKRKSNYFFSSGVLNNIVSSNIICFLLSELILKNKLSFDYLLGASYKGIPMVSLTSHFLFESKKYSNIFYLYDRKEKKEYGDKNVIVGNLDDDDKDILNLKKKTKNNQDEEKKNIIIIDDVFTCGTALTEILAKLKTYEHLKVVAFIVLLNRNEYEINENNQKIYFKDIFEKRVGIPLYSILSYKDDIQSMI
In words: PfOPRT inhibition assay. It is filed as biochemical.

The target of test [3] is T3, Saccharomyces cerevisiae adenine phosphoribosyltransferase (ScAPRT) (Saccharomyces cerevisiae, UniProt P49435).
T3 sequence (P49435 1-187): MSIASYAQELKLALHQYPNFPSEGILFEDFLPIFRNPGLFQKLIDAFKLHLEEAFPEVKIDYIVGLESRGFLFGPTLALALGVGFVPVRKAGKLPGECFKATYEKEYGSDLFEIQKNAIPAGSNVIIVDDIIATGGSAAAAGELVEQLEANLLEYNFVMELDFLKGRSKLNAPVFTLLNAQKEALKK
Description: ScAPRT inhibition assay. In kind it is biochemical.

Test [4] has as its target T3, Saccharomyces cerevisiae adenine phosphoribosyltransferase (ScAPRT). To be noted: read-out: KM for PRPP (ScAPRT); previously reported substrate KM; cited from earlier work.

With `O=P(O)(O)OC[C@H]1N[C@H](COP(=O)(O)O)[C@@H](O)[C@H]1O` (stereo in doubt) [L-DIAB, L-2,5-dideoxy-2,5-imino-altritol 1,6-bisphosphate], the Ki was more than 200 µM in test [1], 103 ± 17 µM in test [2] and 14.9 ± 2.9 µM in test [3]. In test [1], the “inhibition of HsOPRT” value was “no apparent inhibition”.

`O=P(O)(O)OC[C@H]1O[C@H](OP(=O)(O)OP(=O)(O)O)[C@H](O)[C@@H]1O` [PRPP, 5-phospho-α-D-ribosyl 1-pyrophosphate]: the Km in test [4] was 20 µM.

As for `O=P(O)(O)OC[C@H]1N[C@H](COP(=O)(O)O)[C@@H](O)[C@@H]1O` [D-DIAB, D-2,5-dideoxy-2,5-imino-altritol 1,6-bisphosphate], in test [1], the “inhibition of HsOPRT” value was “no apparent inhibition”. Besides, the “selectivity for D-DIAB over L-DIAB in PfOPRT inhibition” value in test [2] (ratio of Ki values, Table 1) is listed as 3 fold.
